Experimental data reported in ChEMBL document CHEMBL1629583, “Establishment of in vitro susceptibility testing methodologies and comparative activities of piperacillin in combination with the penem {beta}-lactamase inhibitor BLI-489” (2009).

Tests used:
Assay type in all cases: functional
[1] = test system: Stenotrophomonas maltophilia; assay: Antimicrobial activity against Stenotrophomonas maltophilia clinical isolate after 18 to 22 hrs by broth microdilution method in presence of beta-lactamase inhibitor Tazobactam
In short: (§1)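 Piperacillin-tazobactam was tested by CLSI broth microdilution in Mueller-Hinton II broth against clinical isolates. Inoculum was 10^5 CFU/ml, with 18 to 22 h incubation at 35°C in ambient air. MIC was read as the lowest concentration completely inhibiting visible growth.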

[2] = test system: Stenotrophomonas maltophilia; assay: Antimicrobial activity against Stenotrophomonas maltophilia clinical isolate after 18 to 22 hrs by broth microdilution method in presence of beta-lactamase inhibitor BLI-489
In short: (§2)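 CLSI broth microdilution in Mueller-Hinton II broth. Serial dilutions of piperacillin were tested with BLI-489 held at a constant 4 μg/ml. Inoculum was 10^5 CFU/ml. Plates were incubated 18 to 22 h at 35°C in ambient air. MIC was the lowest concentration giving complete growth inhibition by unaided eye.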

[3] = test system: Staphylococcus aureus; assay: Antimicrobial activity against methicillin-resistant Staphylococcus aureus clinical isolate after 18 to 22 hrs by broth microdilution method in presence of beta-lactamase inhibitor BLI-489
In short: (§3)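 CLSI broth microdilution in Mueller-Hinton II broth. Antibiotic in serial dilution with the β-lactamase inhibitor held at a constant 4 μg/ml. Inoculum 10^5 CFU/ml. Incubated 18 to 22 h at 35°C in ambient air.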

[4] = test system: Staphylococcus epidermidis; assay: Antimicrobial activity against methicillin-resistant Staphylococcus epidermidis clinical isolate after 18 to 22 hrs by broth microdilution method in presence of beta-lactamase inhibitor Tazobactam; in short: as §3
[5] = test system: Staphylococcus epidermidis; assay: Antimicrobial activity against methicillin-susceptible Staphylococcus epidermidis clinical isolate after 18 to 22 hrs by broth microdilution method in presence of beta-lactamase inhibitor BLI-489
In short: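 Piperacillin serially diluted with BLI-489 held at a constant 4 μg/ml, by CLSI broth microdilution in Mueller-Hinton II broth. Inoculum was 10^5 CFU/ml. Plates were incubated 18 to 22 h at 35°C in ambient air. MIC was the lowest concentration completely inhibiting growth seen by the unaided eye.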

[6] = test system: Staphylococcus haemolyticus; assay: Antimicrobial activity against Staphylococcus haemolyticus clinical isolate after 18 to 22 hrs by broth microdilution method in presence of beta-lactamase inhibitor Tazobactam; in short: as §1
[7] = test system: Enterococcus avium; assay: Antimicrobial activity against Enterococcus avium clinical isolate after 18 to 22 hrs by broth microdilution method in presence of beta-lactamase inhibitor Tazobactam
In short: (§4)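 Piperacillin-tazobactam was tested on recent clinical isolates by CLSI broth microdilution in Mueller-Hinton II broth, with tazobactam at constant 4 μg/ml. Wells held 10^5 CFU/ml and were incubated 18 to 22 h at 35°C in ambient air. MIC was the lowest concentration with no growth visible to the unaided eye.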

[8] = test system: Bacteroides fragilis; assay: Antimicrobial activity against Bacteroides fragilis clinical isolate after 18 to 22 hrs by broth microdilution method in presence of beta-lactamase inhibitor BLI-489
[9] = test system: Bacteroides thetaiotaomicron; assay: Antimicrobial activity against Bacteroides thetaiotaomicron clinical isolate after 18 to 22 hrs by broth microdilution method in presence of beta-lactamase inhibitor Tazobactam
[10] = test system: Peptostreptococcus anaerobius; assay: Antimicrobial activity against Peptostreptococcus anaerobius clinical isolate after 18 to 22 hrs by broth microdilution method
[11] = test system: Peptostreptococcus anaerobius; assay: Antimicrobial activity against Peptostreptococcus anaerobius clinical isolate after 18 to 22 hrs by broth microdilution method in presence of beta-lactamase inhibitor Tazobactam
[12] = test system: Parvimonas micra; assay: Antimicrobial activity against Peptostreptococcus micros clinical isolate after 18 to 22 hrs by broth microdilution method
[13] = test system: Enterococcus casseliflavus; assay: Antimicrobial activity against Enterococcus casseliflavus clinical isolate after 18 to 22 hrs by broth microdilution method in presence of beta-lactamase inhibitor Tazobactam; in short: as §4
[14] = test system: Enterococcus casseliflavus; assay: Antimicrobial activity against Enterococcus casseliflavus clinical isolate after 18 to 22 hrs by broth microdilution method in presence of beta-lactamase inhibitor BLI-489
In short: (§5)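 CLSI broth microdilution in Mueller-Hinton II broth. Piperacillin serial dilutions were combined with BLI-489 held constant at 4 μg/ml. Inoculum was 10^5 CFU/ml. Plates were incubated 18 to 22 h at 35°C in ambient air. MIC was the lowest concentration completely inhibiting growth seen by the unaided eye. Piperacillin-tazobactam interpretive criteria were applied.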

[15] = test system: Enterococcus durans; assay: Antimicrobial activity against Enterococcus durans clinical isolate after 18 to 22 hrs by broth microdilution method in presence of beta-lactamase inhibitor BLI-489; in short: as §5
[16] = test system: Streptococcus pyogenes; assay: Antimicrobial activity against Streptococcus pyogenes clinical isolate after 18 to 22 hrs by broth microdilution method in presence of beta-lactamase inhibitor Tazobactam
In short: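 Streptococcal isolates were tested with piperacillin-tazobactam by CLSI broth microdilution in Mueller-Hinton II broth supplemented with 5% lysed horse blood. Inoculum was 10^5 CFU/ml, incubated 18 to 22 h at 35°C in ambient air. Visual endpoint: lowest concentration with complete inhibition.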

[17] = test system: Enterobacter cloacae; assay: Antimicrobial activity against Enterobacter cloacae clinical isolate after 18 to 22 hrs by broth microdilution method in presence of beta-lactamase inhibitor BLI-489; in short: as §5
[18] = test system: Escherichia coli; assay: Antimicrobial activity against Escherichia coli clinical isolate after 18 to 22 hrs by broth microdilution method in presence of beta-lactamase inhibitor Tazobactam
[19] = test system: Citrobacter freundii; assay: Antimicrobial activity against AmpC beta-lactamase-producing Citrobacter freundii clinical isolate after 18 to 22 hrs by broth microdilution method in presence of beta-lactamase inhibitor Tazobactam; in short: as §4
[20] = test system: Klebsiella aerogenes; assay: Antimicrobial activity against AmpC beta-lactamase-producing Enterobacter aerogenes clinical isolate after 18 to 22 hrs by broth microdilution method in presence of beta-lactamase inhibitor BLI-489; in short: as §5
[21] = test system: Serratia marcescens; assay: Antimicrobial activity against Serratia marcescens clinical isolate after 18 to 22 hrs by broth microdilution method in presence of beta-lactamase inhibitor BLI-489; in short: as §2
[22] = test system: Morganella morganii; assay: Antimicrobial activity against Morganella morganii clinical isolate after 18 to 22 hrs by broth microdilution method in presence of beta-lactamase inhibitor Tazobactam; in short: as §1
[23] = test system: Providencia rettgeri; assay: Antimicrobial activity against Providencia rettgeri clinical isolate after 18 to 22 hrs by broth microdilution method in presence of beta-lactamase inhibitor BLI-489; in short: as §2
[24] = test system: Acinetobacter baumannii; assay: Antimicrobial activity against Acinetobacter baumannii clinical isolate after 18 to 22 hrs by broth microdilution method in presence of beta-lactamase inhibitor Tazobactam; in short: as §4

CCN1CCN(C(=O)N[C@@H](C(=O)N[C@@H]2C(=O)N3[C@@H]2SC(C)(C)[C@@H]3C(=O)O)c2ccccc2)C(=O)C1=O [PIPERACILLIN]
0.12 µg/mL: MIC50 [12]
4 µg/mL: MIC50 [9] | MIC50 [13] | MIC90 [21]
64 µg/mL: MIC90 [7]
32 µg/mL: MIC50 [3] | MIC50 [6]
8 µg/mL: MIC90 [4] | MIC90 [9] | MIC90 [14] | MIC90 [15] | MIC50 [19] | MIC90 [20] | MIC90 [23]
> 128 µg/mL: MIC [1] | MIC50 [1] | MIC90 [1] | MIC50 [2] | MIC90 [2] | MIC90 [6] | MIC90 [19] | MIC50 [24] | MIC90 [24]
16 µg/mL: MIC50 [7] | MIC90 [13] | MIC90 [17]
0.06 µg/mL: MIC50 [10] | MIC90 [10] | MIC90 [16]
≤ 0.004 µg/mL: MIC [5] | MIC50 [5] | MIC90 [5]
2 µg/mL: MIC50 [14] | MIC50 [15] | MIC50 [17] | MIC50 [18] | MIC90 [18] | MIC50 [20]
0.03 µg/mL: MIC50 [16]
0.5 µg/mL: MIC90 [8] | MIC50 [22]
0.25 µg/mL: MIC50 [8] | MIC90 [12]
≤ 0.015 µg/mL: MIC [11] | MIC50 [11] | MIC90 [11]
1 µg/mL: MIC50 [4] | MIC50 [21] | MIC90 [22] | MIC50 [23]
